In publication PMC5485308 (Molecular Metabolism, 2017):
Blank lines part the entries; values can stand above or below the molecule they belong to. Ends that are not written are not given here.

Assays:
[1] = Peptide hydrolysis by fecal protein extracts of celiac disease; type: in vitro ADME, human; details: for extent of degradation by CD fecal samples, 24 h: fecal extracts of CD patients, 24-h incubation (not shown)
How it was run: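 Stools from treated celiac patients (Marsh III at diagnosis, gluten-free diet, no antibiotics for a month) were stored at −80 °C. They were homogenized in 10 mM Tris-HCl pH 7.5, and the 35–65% ammonium sulfate fraction was desalted. Extract (3.4 µL of 0.8 mg/mL) plus peptide (4.7 µL of 60 µM) in PBS pH 7.3 ran 60 min or 24 h at 37 °C. Read-out: C18 RP-HPLC, UV 215 nm.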

Elastase 2A (CEL2A) = target: T1, Elastase 2A (CEL2A) (Homo sapiens, UniProt P08217); experiment: 33-mer, 19-mer and 13-mer hydrolysis by purified human fecal elastase 2A; type: in vitro ADME; details: for extent of degradation by CEL2A: PBS pH 7.3, 37 °C, 60 min, RP-HPLC UV 215 nm
T1 sequence (P08217 29-269): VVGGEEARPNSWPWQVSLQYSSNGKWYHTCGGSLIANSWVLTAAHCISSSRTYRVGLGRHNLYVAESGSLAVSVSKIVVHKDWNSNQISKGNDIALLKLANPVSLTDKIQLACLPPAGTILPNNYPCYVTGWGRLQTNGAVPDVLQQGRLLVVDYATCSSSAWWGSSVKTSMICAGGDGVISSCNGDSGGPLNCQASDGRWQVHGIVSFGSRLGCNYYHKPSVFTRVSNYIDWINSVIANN
How it was run: (§1)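 Purified human fecal enzyme (3.4 µL of 0.8 mg/mL) was incubated with 33-, 19- or 13-mer gliadin peptide (4.7 µL of 60 µM) in PBS pH 7.3 (40 µL total) at 37 °C for 60 min (also 24 h). Reactions were stopped by boiling for 10 min, then filtered. Read-out: C18 RP-HPLC, 0.1% TFA water-to-acetonitrile gradient over 20 min, UV 215 nm. Controls: enzyme boiled 15 min; peptide alone.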

[2] = target: T2, carboxypeptidase A1 (CBPA1) (Homo sapiens, UniProt P15085); type: in vitro ADME; details: for extent of degradation by CBPA1: purified CBPA1, PBS pH 7.3, 37 °C, 60 min, RP-HPLC UV 215 nm
T2 sequence (P15085 111-419): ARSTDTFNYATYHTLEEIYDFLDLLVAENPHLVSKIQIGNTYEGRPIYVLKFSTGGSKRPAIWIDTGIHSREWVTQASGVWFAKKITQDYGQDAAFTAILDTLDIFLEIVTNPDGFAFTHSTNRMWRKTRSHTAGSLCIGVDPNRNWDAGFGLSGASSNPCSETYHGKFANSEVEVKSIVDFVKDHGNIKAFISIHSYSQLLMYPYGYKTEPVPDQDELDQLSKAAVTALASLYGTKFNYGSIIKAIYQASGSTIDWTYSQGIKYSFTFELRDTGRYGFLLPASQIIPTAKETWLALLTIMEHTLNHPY
How it was run: as §1

Elastase 3B (CEL3B) = target: T3, Elastase 3B (CEL3B) (Homo sapiens, UniProt P08861); experiment: 33-mer, 19-mer and 13-mer hydrolysis by purified human fecal elastase 3B; type: in vitro ADME
T3 sequence (P08861 29-270): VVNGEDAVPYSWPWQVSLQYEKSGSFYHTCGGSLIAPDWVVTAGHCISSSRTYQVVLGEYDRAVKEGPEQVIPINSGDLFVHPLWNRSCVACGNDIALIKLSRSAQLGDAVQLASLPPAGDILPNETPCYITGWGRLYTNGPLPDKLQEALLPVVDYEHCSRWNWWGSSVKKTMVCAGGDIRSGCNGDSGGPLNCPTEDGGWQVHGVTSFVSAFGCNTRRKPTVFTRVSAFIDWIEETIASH
How it was run: as §1

CEL2A, CBPA1, and CEL3B = experiment: 33-mer hydrolysis with CEL2A, CBPA1 and CEL3B added together; type: in vitro ADME, human; details: CBPA1 and CEL3B added simultaneously or sequentially, 60 min (not shown)
gluten and gliadin = experiment: Glutenase and gliadinase activity of commercial proteases; type: biochemical; details: bioassay on MCG-1 gluten agar plates and gliadin zymography
[3] = 37 °C, 24-h incubation (not shown)

- extent of degradation by CD fecal samples, 24 h [1]: completely degraded
- extent of degradation by CEL2A (Elastase 2A (CEL2A)): fully degraded
- extent of degradation by CBPA1 [2]: fully degraded
Molecule: LGQQQPFPPQQPY [13-mer]

- extent of degradation by CD fecal samples, 24 h [1]: completely degraded
- extent of degradation by CEL2A (Elastase 2A (CEL2A)): fully degraded
- extent of degradation by CBPA1 [2]: fully degraded
Molecule: LGQQQPFPPQQPYPQPQPF [19-mer]

- degradation in CD patients relative to NCD samples (higher by) ([1]; fecal extracts of CD patients versus NCD volunteers, 37 °C, 60 min, HPLC): 37%
- extent of degradation by CD fecal samples, 24 h [1]: incomplete
- extent of degradation by CEL3B after 24 h (Elastase 3B (CEL3B); [3]): not completely degraded
- extent of degradation by CEL3B (Elastase 3B (CEL3B); PBS pH 7.3, 37 °C, 60 min, RP-HPLC UV 215 nm): not completely degraded
- extent of degradation by CEL2A after 24 h (Elastase 2A (CEL2A); [3]): not completely degraded
- extent of degradation by CEL2A (Elastase 2A (CEL2A)): not completely degraded
- change of degradation when all 3 enzymes are added (CEL2A, CBPA1, and CEL3B): did not increase
- extent of degradation by CBPA1 after 24 h ([2]; purified CBPA1, 37 °C, 24-h incubation (not shown)): not completely degraded
- extent of degradation by CBPA1 [2]: not completely degraded
Molecule: LQLQPFPQPQLPYPQPQLPYPQPQLPYPQPQPF [33-mer]

- hydrolytic activity against gluten and gliadin (gluten and gliadin): showed hydrolytic activity
Molecule: porcine elastase: commercial protease (3.4.21.36) from Sigma

- hydrolytic activity against gluten and gliadin (gluten and gliadin): showed hydrolytic activity
B1: recombinant mouse chymotrypsin-like elastase family member 3B: commercial protease (3.4.21.70) from MyBioSource (protein, UniProt Q9CQ52 28-269, looked up)
Chymotrypsin-like elastase …: VVNGEEAVPHSWPWQVSLQYEKDGSFHHTCGGSLITPDWVLTAGHCISTSRTYQVVLGEHERGVEEGQEQVIPINAGDLFVHPKWNSMCVSCGNDIALVKLSRSAQLGDAVQLACLPPAGEILPNGAPCYISGWGRLSTNGPLPDKLQQALLPVVDYEHCSRWNWWGLSVKTTMVCAGGDIQSGCNGDSGGPLNCPADNGTWQVHGVTSFVSSLGCNTLRKPTVFTRVSAFIDWIEETIANN

- hydrolytic activity against gluten and gliadin (gluten and gliadin): showed hydrolytic activity
B2: recombinant bovine chymotrypsin-like elastase family member 2A: commercial protease (3.4.21.71) from MyBioSource (protein, UniProt Q29461 29-269, looked up)
Chymotrypsin-like elastase …: VVGGEDARPNSWPWQVSLQYSSSGQWRHTCGGSLIEQNWVLTAAHCISSSRTYRVVVGRQSLSTVESGSLTIAVSKSVIHEKWNSNQLAQGNDIALLKLASSVPLTDKIQLGCLPAAGTILPNNYVCYVTGWGRLQSNGALPDILQQGKLLVVDYATCSNPSWWGSTVKTNMICAGGDGVTSSCNGDSGGPLNCQAANRQWQVHGIVSFGSSLGCNYYRKPSVFTRVSNYNDWISSVIENN

- hydrolytic activity against gluten and gliadin (gluten and gliadin): showed hydrolytic activity
B3: recombinant rat carboxypeptidase A1: commercial protease (3.4.17.1) from MyBioSource (protein, UniProt P00731 111-419, looked up)
Carboxypeptidase A1: ALSTDSFNYATYHTLDEIYEFMDLLVAEHPQLVSKIQIGNTFEGRPIHVLKFSTGGTNRPAIWIDTGIHSREWVTQASGVWFAKKITKDYGQDPTFTAVLDNMDIFLEIVTNPDGFAYTHKTNRMWRKTRSHTQGSLCVGVDPNRNWDAGFGMAGASSNPCSETYRGKFPNSEVEVKSIVDFVTSHGNIKAFISIHSYSQLLLYPYGYTSEPAPDQAELDQLAKSAVTALTSLHGTKFKYGSIIDTIYQASGSTIDWTYSQGIKYSFTFELRDTGLRGFLLPASQIIPTAEETWLALLTIMDHTVKHPY
